Here are results for eleven compounds from ChEMBL document CHEMBL3603751, “A new small molecule inhibitor of soluble guanylate cyclase” (Bioorg Med Chem, 2015).

One assay is filed under the species Bos taurus. The experiment in a line: Inhibition of bovine lung sGC using GTP as substrate assessed as inhibition of NO-stimulated cGMP formation at 100 uM preincubated with protein followed by NO addition measured after 2 mins by radioimmunoassay relative to control. In outline:
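Purified bovine lung sGC (5 ng/ml) in 50 mM Tris, 0.3 mM MgCl, 100 μM EGTA, 0.045% BSA, 1000 units/mL SOD, pH 7.4, with 1 mM MgGTP at 37 °C. Compound (100 μM) added before DEA/NO (30 nM). Reaction ran 2 min, then aliquots were boiled in 50 mM Tris/4 mM EDTA. cGMP was quantified by [3H] radioimmunoassay.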

The target in assay [1] is Soluble guanylate cyclase (Homo sapiens) (UniProt Q02153+O75343+P33402+Q02108). As to the kind of experiment: Binding affinity to human recombinant sGC catalytic subunit by surface plasmon resonance analysis. In kind it is protein-complex assay. (Surface plasmon resonance follows binding to a sensor surface in real time, without labels.)
Assay [2] deals with T1, Adenylate cyclase (Homo sapiens) (UniProt Q8NFM4+O60503+Q08828+P40145+O60266+O95622+O43306+Q08462+P51828). As to the kind of experiment: Inhibition of forskolin-stimulated adenylyl cyclase (unknown origin).
In assay [3] the target is T1, Adenylate cyclase (Homo sapiens). The experiment in a line: Inhibition of adenylyl cyclase (unknown origin). It is filed as protein assay.
A further assay is filed under the species Rattus norvegicus. As to the kind of experiment: Inhibition of sGC in rat cerebellar slices assessed as inhibition of NMDA-induced cGMP production at 100 uM preincubated for 10 mins followed by phosphodiesterase inhibitor IBMX addition by radioimmunoassay. The gist of the method:
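Sagittal cerebellar slices 0.4 mm thick were cut from 10-day-old rats. Antagonists were added 10 min before IBMX (1 mM, 10 min preincubation). Slices were inactivated in boiling Tris–HCl (50 mM, pH 7.5) with EDTA (4 mM) and sonicated. Protein was measured by bicinchoninic acid and cGMP by radioimmunoassay.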

Active and inactive are the calls of the source. The rule behind the calls is not given here.

As for `N#Cc1ccc2nc(Nc3ccc(O)cc3)c(Nc3ccc(O)cc3)nc2c1`, the inhibition result in the assay filed under Bos taurus was “inactive”.
With `CNC(=O)c1ccc2nc(Nc3cccc(O)c3)c(Nc3cccc(O)c3)nc2c1`, in assay [1], the RU worked out at 9.6.
Consider `CC(=O)Nc1ccc(Nc2nc3ccc([N+](=O)[O-])cc3nc2Nc2ccc(NC(C)=O)cc2)cc1`, for which, in the assay filed under Bos taurus, the inhibition entry was “inactive”.
Regarding `O=[N+]([O-])c1ccc2nc(Nc3ccc(O)cc3)c(Nc3ccc(O)cc3)nc2c1`, the inhibition entry in assay [2] and in assay [3] was “inactive” throughout. Further, the inhibition result in the assay listed under Rattus norvegicus is “Active”.
On to `O=[N+]([O-])c1ccc2nc(Nc3ccc(F)cc3)c(Nc3ccc(F)cc3)nc2c1`, for which the inhibition result in the assay filed under Bos taurus is “inactive”.
`Oc1ccc(Nc2nc3ccc(Cl)cc3nc2Nc2ccc(O)cc2)cc1`: the inhibition entry in the assay filed under Bos taurus was “inactive”.
Turning to `CC(=O)Nc1cccc(Nc2nc3ccc([N+](=O)[O-])cc3nc2Nc2cccc(NC(C)=O)c2)c1`, in the assay filed under Bos taurus, the inhibition entry was “inactive”.
Take `Oc1cccc(Nc2nc3ccc(Cl)cc3nc2Nc2cccc(O)c2)c1`: the inhibition entry in the assay listed under Bos taurus is “inactive”.
The same measure, in the same setting: the same measure for `COc1ccc(Nc2nc3ccc([N+](=O)[O-])cc3nc2Nc2ccc(OC)cc2)cc1`: “inactive”; for `Nc1ccc2nc(Nc3ccc(O)cc3)c(Nc3ccc(O)cc3)nc2c1`: “inactive”; for `N#Cc1ccc2nc(Nc3cccc(O)c3)c(Nc3cccc(O)c3)nc2c1`: “inactive”.
